{"data": "Results from different studies", "LRRK2 G2019S": "Leucine-rich repeat serine/threonine-protein kinase 2 (LRRK2, Homo sapiens, UniProt Q5S007, G2019S)", "LRRK2": "Leucine-rich repeat serine/threonine-protein kinase 2 (LRRK2, Homo sapiens, UniProt Q5S007)", "note": "Protocols differ between the studies behind these lines."}
{"SMILES": "CS(=O)(=O)N1CCCC(NC(=O)[C@H](CCC2CCCCC2)NC(=O)c2ccc(CNC(=O)c3cnc4ccccn34)cc2)C1 (some centres unmarked)", "target": "LRRK2 G2019S", "assay": "cell-free assay, competition with immobilised ligand", "conditions": "0.1 µM", "remaining binding [%]": 100}
{"SMILES": "O=C(NCC1CCOCC1)c1n[nH]cc1NC(=O)c1c(F)cccc1F", "target": "LRRK2", "assay": "binding, competition with immobilised ligand", "conditions": "1 µM", "remaining binding [%]": 76}
{"SMILES": "CNCc1ccccc1-c1csc([C@@H](C)Nc2nc(C)nc3cc(OC)c(OC)cc23)c1", "target": "LRRK2 G2019S", "assay": "cell-free assay, competition with immobilised ligand", "conditions": "1 µM", "remaining binding [%]": 72}
{"SMILES": "F[C@@H]1CCN(c2nccc(-c3cnn4ncccc34)n2)C1", "target": "LRRK2", "assay": "binding", "conditions": "1 µM", "remaining binding [%]": 100}
{"SMILES": "Cc1cc(-n2nc(Cc3cc(F)cc(C(F)(F)F)c3)nc2C)ccc1C(N)=O", "target": "LRRK2 G2019S", "assay": "cell-free assay, competition with immobilised ligand", "conditions": "1 µM", "remaining binding [%]": 100}
{"SMILES": "O=C(Nc1c[nH]nc1C(=O)NC1CCNCC1)c1cc(F)cc(F)c1", "target": "LRRK2 G2019S", "assay": "binding, competition with immobilised ligand", "conditions": "1 µM", "remaining binding [%]": 93}
{"SMILES": "CN(C)c1nccc(-c2cnc3ncccn23)n1", "target": "LRRK2 G2019S", "assay": "binding", "conditions": "1 µM", "remaining binding [%]": 71}
{"SMILES": "CCC(=O)N[C@@H]1CC[C@H](C(=O)N(C)c2ccc(-c3nc4ccccc4o3)cc2)C1", "target": "LRRK2 G2019S", "assay": "cell-free assay, competition with immobilised ligand", "conditions": "1 µM", "remaining binding [%]": 100}
{"SMILES": "CN1CCN(c2ccc(Nc3nccc(-c4cccc([N+](=O)[O-])c4)n3)cc2C(F)(F)F)CC1", "target": "LRRK2 G2019S", "assay": "binding", "conditions": "10 µM", "remaining binding [%]": 49}
{"SMILES": "O=C(O)[C@@H]1[C@@H](Cn2nnc3ccccc3c2=O)CC[C@H]1C(=O)c1ccc(OCCC2CCOCC2)cc1", "target": "LRRK2", "assay": "cell-free assay, competition with immobilised ligand", "conditions": "1 µM", "remaining binding [%]": 100}
{"SMILES": "Cc1cnc(Nc2ccc(C(=O)N3CCC(N4CCCC4)CC3)cc2)nc1-c1cc2ccccc2s1", "target": "LRRK2 G2019S", "assay": "binding, competition with immobilised ligand", "conditions": "1 µM", "remaining binding [%]": 2.8}
{"SMILES": "CCC(=N\\O)/C(C)=C/c1ccc(F)cc1", "target": "LRRK2", "assay": "cell-free assay, competition with immobilised ligand", "conditions": "1 µM", "remaining binding [%]": 90}
{"SMILES": "O=C(c1ccc(Nc2nccc(-c3cc4ccccc4s3)n2)cc1)N1CCC(N2CCCC2)CC1", "target": "LRRK2 G2019S", "assay": "binding, competition with immobilised ligand", "conditions": "1 µM", "remaining binding [%]": 16}
{"SMILES": "CNC(=O)[C@@H]1CC[C@@H](n2c(-c3ccc4cnccc4c3)nc3ccc(C(=O)NCc4cccc(C(N)=O)c4)cc32)C1", "target": "LRRK2", "assay": "binding, competition with immobilised ligand", "conditions": "1 µM", "remaining binding [%]": 100}
{"SMILES": "c1cncc(-c2cccc(Nc3nccc(NC4CCCCC4)n3)c2)c1", "target": "LRRK2 G2019S", "assay": "binding, competition with immobilised ligand", "conditions": "10 µM", "remaining binding [%]": 61}
{"SMILES": "CC1CCCN1c1nccc(-c2cnn3ncccc23)n1 (centres unmarked)", "target": "LRRK2 G2019S", "assay": "binding", "conditions": "1 µM", "remaining binding [%]": 100}
{"SMILES": "Nc1ncc2c(n1)-c1c([nH]c3ccc(C#CC4CC4)cc13)CCCC2", "target": "LRRK2", "assay": "binding, competition with immobilised ligand", "conditions": "1 µM", "remaining binding [%]": 83}
{"SMILES": "COc1ccnn2ncc(-c3ccnc(N(C)C)n3)c12", "target": "LRRK2 G2019S", "assay": "binding", "conditions": "1 µM", "remaining binding [%]": 100}
{"SMILES": "O=C(c1ccc(Nc2ncc(Cl)c(-c3cc4ccccc4s3)n2)cc1)N1CCC(N2CCCC2)CC1", "target": "LRRK2 G2019S", "assay": "binding, competition with immobilised ligand", "conditions": "1 µM", "remaining binding [%]": 5.9}
{"SMILES": "C=CC(=O)N1CCC(C(=O)NCC(=O)N2CCN(c3nc(-c4cnc(N)nc4C(F)F)nc(N4CCOCC4)n3)CC2)CC1", "target": "LRRK2 G2019S", "assay": "binding, competition with immobilised ligand", "conditions": "1 µM", "remaining binding [%]": 79}
{"SMILES": "C[C@@H](c1ccc(-n2cnc3c(N)ncnc32)cc1)N1CCc2nn(C)c(Cc3ccccc3)c2C1=O", "target": "LRRK2 G2019S", "assay": "binding, competition with immobilised ligand", "conditions": "0.1 µM", "remaining binding [%]": 92}
{"SMILES": "CN([C@@H]1CCc2c(CC(=O)O)c3cc(S(C)(=O)=O)ccc3n2C1)S(=O)(=O)c1ccc(F)cc1", "target": "LRRK2 G2019S", "assay": "cell-free assay, competition with immobilised ligand", "conditions": "1 µM", "remaining binding [%]": 100}
{"SMILES": "COc1cnc(Nc2cccc(S(N)(=O)=O)c2)nc1N1CCN(c2ccccc2)C(=O)C1", "target": "LRRK2 G2019S", "assay": "binding, competition with immobilised ligand", "conditions": "1 µM", "remaining binding [%]": 100}
{"SMILES": "O=C(NCCCN1CCOCC1)c1ccc(Nc2ncc(Cl)c(-c3ccc(Cl)s3)n2)cc1", "target": "LRRK2 G2019S", "assay": "binding, competition with immobilised ligand", "conditions": "1 µM", "remaining binding [%]": 10}
{"SMILES": "C[C@H]1CCN(c2nccc(-c3cnn4ncccc34)n2)C1", "target": "LRRK2", "assay": "binding", "conditions": "1 µM", "remaining binding [%]": 67}
{"SMILES": "O=C(NCCCN1CCOCC1)c1ccc(Nc2nccc(-c3cc4ccccc4s3)n2)cc1", "target": "LRRK2", "assay": "binding, competition with immobilised ligand", "conditions": "1 µM", "remaining binding [%]": 63}
{"SMILES": "c1ccc(N2CCN(Cc3nc4ccccc4[nH]3)CC2)nc1", "target": "LRRK2", "assay": "binding, competition with immobilised ligand", "conditions": "1 µM", "remaining binding [%]": 99}
{"SMILES": "CN(C)c1nccc(-c2cnn3ncccc23)n1", "target": "LRRK2 G2019S", "assay": "binding", "conditions": "1 µM", "remaining binding [%]": 69}
{"SMILES": "COc1ncc2cc3ccccc3nc2c1C#N", "target": "LRRK2 G2019S", "assay": "cell-free assay, competition with immobilised ligand", "conditions": "5 µM", "remaining binding [%]": 100}
{"SMILES": "CN(CCCC(F)(F)F)c1nccc(-c2cnn3ncccc23)n1", "target": "LRRK2 G2019S", "assay": "binding", "conditions": "1 µM", "remaining binding [%]": 100}
{"SMILES": "O=C(c1ccc(Nc2ncc(Cl)c(-c3ccc(Cl)s3)n2)cc1)N1CCC(N2CCCC2)CC1", "target": "LRRK2 G2019S", "assay": "binding, competition with immobilised ligand", "conditions": "1 µM", "remaining binding [%]": 1.1}
{"SMILES": "CCN1CCN(Cc2ccc(C(=O)Nc3ccc(C)c(Oc4ccc5c(c4)CC(=O)N5)c3)cc2C(F)(F)F)CC1", "target": "LRRK2", "assay": "binding, competition with immobilised ligand", "conditions": "1 µM", "remaining binding [%]": 100}
{"SMILES": "N[C@H]1CCN(c2nccc(-c3cnn4ncccc34)n2)C1", "target": "LRRK2 G2019S", "assay": "binding", "conditions": "1 µM", "remaining binding [%]": 89}
{"SMILES": "FC(F)(F)Oc1cccc(-c2cnc3ccc(-c4ccncc4)nn23)c1", "target": "LRRK2", "assay": "cell-free assay, competition with immobilised ligand", "conditions": "5 µM", "remaining binding [%]": 52}
{"SMILES": "COc1cnc(Nc2cccc(S(N)(=O)=O)c2)nc1N1CCN(c2ccccc2)CC1", "target": "LRRK2 G2019S", "assay": "binding, competition with immobilised ligand", "conditions": "1 µM", "remaining binding [%]": 95}
